Assay results taken from ChEMBL document CHEMBL1125155, “Preparation and anticonvulsant activity of a series of functionalized alpha-aromatic and alpha-heteroaromatic amino acids” (J Med Chem, 1990).

How the values were obtained:
Mus musculus [1] = assay: Concentration required to inhibit seizures was determined in MES test after (ip) administration in mice; format: functional
Outline: (§1)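 Male CF-1 mice; compounds dissolved in 30% polyethylene glycol 400, given ip. Screening at 30, 100, 300 mg/kg, four mice per dose, tested at 0.5, 1 and 4 h for protection against maximal electroshock seizures.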

Mus musculus [2] = assay: Concentration required to inhibit seizures was determined in MES test after (ip) administration in mice; Range is >100 to <300; format: functional
[3] = Neurological toxicity was determined using horizontal screen test in mice after intraperitoneal administration; Range is >100 to <300; format: organism-based; details: mouse, in vivo, ip
[4] = Neurological toxicity was determined using horizontal screen test in mice after intraperitoneal administration; format: organism-based; details: mouse, in vivo, ip
Outline: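 Male CF-1 mice, ip dosing in 30% PEG 400. Previously trained mice placed on a 13 × 13 cm no. 4 mesh wire screen on a vertical rod. Rod rotated 180°; failure to return to top within 1 min counted as impairment.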

Mus musculus [5] = assay: Concentration required to inhibit seizures was determined in MES test after (ip) administration in mice; Range is >25 to <100; format: functional; outline: as §1
[6] = Protective index (TD50/ED50) was determined; format: functional
Outline: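 Ratio of horizontal-screen TD50 to MES ED50, both ip in male CF-1 mice given in 30% PEG 400. Both values taken at time of peak anticonvulsant activity, each from a dose-response curve (10–12 or 12 mice per dose).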

Row | Structure (SMILES) | ED50 (Mus musculus [1]) | TD50 [4] | other results
1 | CCC1(c2ccccc2)C(=O)NC(=O)NC1=O [PHENOBARBITAL] | 21.8 mg/kg |  | 
2 | CC(=O)NC(C(=O)NCc1ccccc1)c1cc2ccccc2s1 (configuration not stated) |  |  | ED50 (Mus musculus [2]): > 100 mg/kg; TD50 [3]: > 100 mg/kg
3 | CC(=O)NC(C(=O)NCc1ccccc1)c1ccsc1 (configuration not stated) |  | > 100 mg/kg | 
4 | CC(=O)NC(C(=O)NCc1ccccc1)c1ccc2ccccc2c1 (configuration not stated) | > 300 mg/kg | > 300 mg/kg | 
5 | CC(=O)N[C@H](C(=O)NCc1ccccc1)c1ccccc1 | > 300 mg/kg | > 100 mg/kg | 
6 | CC(=O)NC(C(=O)NCc1ccccc1)c1ccc(C)o1 (configuration not stated) |  | 75.4 mg/kg | 
7 | CC(=O)N[C@H](C)C(=O)NCc1ccccc1 | 54.8 mg/kg | 214 mg/kg | 
8 | CC(=O)NC(C(=O)NCc1c(F)cccc1F)c1ccco1 (configuration not stated) |  |  | ED50 (Mus musculus [5]): > 25 mg/kg
9 | CC(=O)NC(C(=O)NCc1ccccc1)c1ccco1 (configuration not stated) | 10.3 mg/kg | ~40 mg/kg | 
10 | CC(=O)NC(C(=O)NCc1ccccc1)c1ccc[nH]1 (configuration not stated) |  | > 30 mg/kg | 
11 | CC(=O)NC(C(=O)NCc1ccccc1)c1cc2ccccc2o1 (configuration not stated) |  |  | ED50 (Mus musculus [2]): > 100 mg/kg; TD50 [3]: > 100 mg/kg
12 | CC(=O)N[C@@H](C)C(=O)NCc1ccccc1 | 548 mg/kg | 841 mg/kg | 
13 | COc1ccc(C(NC(C)=O)C(=O)NCc2ccccc2)cc1 (configuration not stated) | > 300 mg/kg |  | 
14 | CC(=O)N[C@H](C(=O)NCc1ccccc1)c1ccco1 | > 25 mg/kg | > 200 mg/kg | 
15 | CC(=O)N[C@@H](C(=O)NCc1ccccc1)c1ccco1 | 3.3 mg/kg | 23.8 mg/kg | Ratio [6]: 7.2
16 | CC(=O)NC(C(=O)NCc1ccccc1)c1ccc(O)cc1 (configuration not stated) | > 300 mg/kg |  | 
17 | CC(=O)N[C@@H](C(=O)NCc1ccccc1)c1ccccc1 | 26.4 mg/kg | > 80 mg/kg | 
18 | CC(=O)NC(C(=O)NCc1ccccc1)c1cc(C)ccc1O (configuration not stated) | > 300 mg/kg |  | 
19 | CC(=O)NC(C(=O)NCc1ccccc1)c1cccs1 (configuration not stated) |  | > 30 mg/kg | 
20 | CC(=O)NC(C(=O)NCc1ccc(F)cc1)c1ccco1 (configuration not stated) |  | 144 mg/kg | 
21 | CC(=O)NC(C(=O)NCc1ccccc1)c1c[nH]c2ccccc12 (configuration not stated) | > 300 mg/kg | < 300 mg/kg | 
22 | CC(=O)NC(C(=O)NCc1ccccc1)c1ccccc1 (configuration not stated) | 32.1 mg/kg | > 40 mg/kg | 
23 | CC(=O)NC(C(=O)NCc1ccccc1)c1cccn1C (configuration not stated) | ~300 mg/kg |  | 
24 | CC(=O)NC(C(=O)NCc1cccc(F)c1)c1ccco1 (configuration not stated) |  | 136 mg/kg | 
